How the values were obtained:
[1] = target: Growth hormone secretagogue receptor type 1 (Homo sapiens, UniProt Q92847); experiment: Displacement of [125I]-Ghrelin from human GHSR membranes overexpressing GSH-R1a by scintillation counting
Outline: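 Binding affinity (Ki) at GHS-R1a was measured by 125I-ghrelin displacement using commercial human GHS-R1a membranes.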

[2] = Antagonist activity at mouse GSH-R1a receptor expressed in HEK293 cells assessed as inhibition of ghrelin-induced calcium mobilization after 5 mins by FLIPR assay; type: functional, cell-based; conditions: HEK293, 5 min
Outline: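 Functional antagonism was measured as IC50 in a FLIPR Ca2+ mobilisation assay.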

[3] = target: Voltage-gated inwardly rectifying potassium channel KCNH2 (Homo sapiens, UniProt Q12809); experiment: Inhibition of human Erg by patch clamp assay; conditions: for pIC50: human
[4] = Volume of distribution at steady state in Sprague-Dawley rat at 1 mg/kg, iv; type: ADME, organism-based; design: dose 1 mg/kg, route intravenous; conditions: in vivo, read-out: Vdss
Outline: (§1)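 Male Sprague-Dawley rats were dosed with compound formulated in 20% trappsol in water for injection as the vehicle.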

[5] = tested on: Rattus norvegicus; experiment: Clearance in Sprague-Dawley rat at 1 mg/kg, iv; type: ADME, organism-based; design: dose 1 mg/kg, route intravenous; conditions: in vivo; outline: as §1
[6] = AUC in Sprague-Dawley rat at 3 mg/kg, po; type: ADME, organism-based; design: dose 3 mg/kg, route oral; conditions: plasma; outline: as §1
[7] = AUC in Sprague-Dawley rat at 1 mg/kg, iv; type: ADME, organism-based; design: dose 1 mg/kg, route intravenous; conditions: plasma; outline: as §1
[8] = Oral bioavailability in Sprague-Dawley rat at 1 mg/kg; type: ADME, organism-based; conditions: in vivo, 3 mg/kg, in the assay text read “3 mg/kg” for “1 mg/kg”; outline: as §1
[9] = Half life in Sprague-Dawley rat at 1 mg/kg, iv; type: ADME, organism-based; design: dose 1 mg/kg, route intravenous; conditions: in vivo; outline: as §1
[10] = target: 5-hydroxytryptamine receptor 2B (Homo sapiens) (UniProt P41595); experiment: Inhibition of 5-HT2B at 10 uM
[11] = target: T1, Muscarinic acetylcholine receptor M1 (Homo sapiens) (UniProt P11229); experiment: Inhibition of muscarinic M1 receptor at 10 uM
T1 sequence (whole entry): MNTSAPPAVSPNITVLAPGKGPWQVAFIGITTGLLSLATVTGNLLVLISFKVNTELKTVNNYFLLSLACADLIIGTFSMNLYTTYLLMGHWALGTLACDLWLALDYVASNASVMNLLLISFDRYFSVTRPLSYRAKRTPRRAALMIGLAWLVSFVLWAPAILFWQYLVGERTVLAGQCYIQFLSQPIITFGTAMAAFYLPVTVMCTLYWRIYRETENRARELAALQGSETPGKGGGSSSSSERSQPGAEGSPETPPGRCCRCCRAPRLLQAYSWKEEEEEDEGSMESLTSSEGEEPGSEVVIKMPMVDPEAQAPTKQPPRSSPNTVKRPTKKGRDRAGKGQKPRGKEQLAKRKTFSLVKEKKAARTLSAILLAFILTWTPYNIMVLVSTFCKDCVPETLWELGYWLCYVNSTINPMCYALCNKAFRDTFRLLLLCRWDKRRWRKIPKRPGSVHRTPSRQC

[12] = target: T2, Muscarinic acetylcholine receptor M2 (Homo sapiens) (UniProt P08172); experiment: Inhibition of muscarinic M2 receptor at 10 uM
T2 sequence (whole entry): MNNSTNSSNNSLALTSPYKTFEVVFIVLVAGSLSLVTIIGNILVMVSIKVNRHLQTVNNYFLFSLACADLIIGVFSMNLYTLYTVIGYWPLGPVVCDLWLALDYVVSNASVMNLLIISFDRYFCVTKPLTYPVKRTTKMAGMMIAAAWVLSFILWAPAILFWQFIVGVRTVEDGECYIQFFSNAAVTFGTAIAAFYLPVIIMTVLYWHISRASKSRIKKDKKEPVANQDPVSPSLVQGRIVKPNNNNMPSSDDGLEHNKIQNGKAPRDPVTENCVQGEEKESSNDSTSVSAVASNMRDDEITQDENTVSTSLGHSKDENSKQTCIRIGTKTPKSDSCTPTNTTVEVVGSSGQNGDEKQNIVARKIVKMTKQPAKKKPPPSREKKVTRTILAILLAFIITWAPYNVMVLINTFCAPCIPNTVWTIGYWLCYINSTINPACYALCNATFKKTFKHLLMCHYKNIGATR

[13] = target: hERG (KCNH2) (Homo sapiens, UniProt Q12809); experiment: in vitro
Sequence of hERG (KCNH2) (Q12809 whole entry): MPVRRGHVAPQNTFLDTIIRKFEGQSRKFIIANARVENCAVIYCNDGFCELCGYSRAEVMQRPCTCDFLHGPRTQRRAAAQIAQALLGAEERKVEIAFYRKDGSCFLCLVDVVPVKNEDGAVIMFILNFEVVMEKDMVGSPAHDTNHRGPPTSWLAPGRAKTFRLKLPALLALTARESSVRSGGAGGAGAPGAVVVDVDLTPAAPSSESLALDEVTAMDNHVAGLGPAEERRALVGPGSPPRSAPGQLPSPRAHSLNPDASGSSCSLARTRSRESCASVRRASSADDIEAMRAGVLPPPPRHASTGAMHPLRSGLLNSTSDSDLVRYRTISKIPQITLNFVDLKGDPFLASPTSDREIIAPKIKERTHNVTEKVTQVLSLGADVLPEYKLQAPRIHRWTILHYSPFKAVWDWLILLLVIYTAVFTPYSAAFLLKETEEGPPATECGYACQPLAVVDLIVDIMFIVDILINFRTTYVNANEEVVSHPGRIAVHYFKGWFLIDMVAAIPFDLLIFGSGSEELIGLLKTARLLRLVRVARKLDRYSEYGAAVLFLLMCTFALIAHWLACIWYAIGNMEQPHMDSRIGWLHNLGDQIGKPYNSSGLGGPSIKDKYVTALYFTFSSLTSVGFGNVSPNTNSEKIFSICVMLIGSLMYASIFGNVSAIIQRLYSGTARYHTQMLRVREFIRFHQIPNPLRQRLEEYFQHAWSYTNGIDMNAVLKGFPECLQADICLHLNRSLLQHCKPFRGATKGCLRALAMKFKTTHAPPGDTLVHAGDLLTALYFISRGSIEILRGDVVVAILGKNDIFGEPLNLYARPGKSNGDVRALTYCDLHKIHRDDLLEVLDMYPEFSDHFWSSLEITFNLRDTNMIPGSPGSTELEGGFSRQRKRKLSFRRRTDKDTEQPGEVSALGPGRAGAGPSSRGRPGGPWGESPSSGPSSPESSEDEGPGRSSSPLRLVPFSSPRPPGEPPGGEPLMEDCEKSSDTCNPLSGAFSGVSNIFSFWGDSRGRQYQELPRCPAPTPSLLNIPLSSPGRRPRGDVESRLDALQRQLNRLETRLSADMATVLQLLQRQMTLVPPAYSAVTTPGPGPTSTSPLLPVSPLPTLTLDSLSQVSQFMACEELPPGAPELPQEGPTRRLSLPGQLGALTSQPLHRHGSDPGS

Sequence of Growth hormone secretagogue receptor type 1 (Q92847 whole entry): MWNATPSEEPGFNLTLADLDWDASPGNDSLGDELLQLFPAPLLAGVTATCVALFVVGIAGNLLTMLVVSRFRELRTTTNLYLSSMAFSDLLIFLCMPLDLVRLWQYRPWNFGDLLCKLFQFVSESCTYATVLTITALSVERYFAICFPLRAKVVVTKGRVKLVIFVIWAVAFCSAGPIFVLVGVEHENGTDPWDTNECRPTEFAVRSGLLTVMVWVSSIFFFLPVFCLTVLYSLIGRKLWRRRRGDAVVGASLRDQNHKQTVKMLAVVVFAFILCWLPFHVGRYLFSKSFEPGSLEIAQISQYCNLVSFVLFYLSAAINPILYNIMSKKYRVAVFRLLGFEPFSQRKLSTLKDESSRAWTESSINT
Sequence of Voltage-gated inwardly rectifying potassium channel KCNH2 (Q12809 whole entry): as the sequence (Q12809 whole entry) above
Sequence of 5-hydroxytryptamine receptor 2B (Homo sapiens) (P41595 whole entry): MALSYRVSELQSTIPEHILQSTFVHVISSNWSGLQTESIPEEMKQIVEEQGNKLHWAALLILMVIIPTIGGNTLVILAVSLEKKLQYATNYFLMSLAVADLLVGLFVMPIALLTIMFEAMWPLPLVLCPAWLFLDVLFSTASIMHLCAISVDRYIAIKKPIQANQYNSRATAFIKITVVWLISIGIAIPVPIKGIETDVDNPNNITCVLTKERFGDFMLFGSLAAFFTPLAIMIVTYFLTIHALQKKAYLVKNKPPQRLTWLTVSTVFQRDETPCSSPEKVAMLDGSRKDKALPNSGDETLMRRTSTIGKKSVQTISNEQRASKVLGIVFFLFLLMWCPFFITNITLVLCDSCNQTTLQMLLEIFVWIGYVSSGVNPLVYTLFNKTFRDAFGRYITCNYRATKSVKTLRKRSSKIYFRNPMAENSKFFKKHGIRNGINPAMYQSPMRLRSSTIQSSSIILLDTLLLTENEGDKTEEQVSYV

| SMILES | Ki [1] | IC50 [2] | also measured |
| --- | --- | --- | --- |
| Cc1nc2ncc(Oc3ccc4c(c3)OCO4)nc2c(=O)n1C[C@H]1CCCN(C(C)C)C1 | 1.5 nM | 16.5 nM |  |
| Cc1nc2ncc(Oc3ccc(F)c4cccnc34)nc2c(=O)n1C[C@H]1CCCN(C(C)C)C1 | 1.9 nM | 142 nM | IC50 [3]: > 33000 nM |
| COc1ccc(Cn2c(CCc3c[nH]c4ccccc34)nnc2[C@@H](Cc2c[nH]c3ccccc23)NC(=O)[C@@H]2CCCN2)c(OC)c1 |  | 5.6 nM |  |
| Cc1nc2ccc(Oc3ccc4ncsc4c3)nc2c(=O)n1C[C@H]1CCCN(C(C)C)C1 | 0.01 nM | 2.7 nM |  |
| Cc1nc2ccc(Oc3ccc4c(c3)OCO4)nc2c(=O)n1C[C@H]1CCCN(C(C)C)C1 | 0.9 nM | 19.2 nM |  |
| Cc1nc2cnc(Oc3ccc(F)cc3)cc2c(=O)n1C[C@H]1CCCN(C(C)C)C1 | 3.4 nM | 399 nM |  |
| Cc1nc2ncc(Oc3ccc4c(c3)ncn4C)nc2c(=O)n1C[C@H]1CCCN(C(C)C)C1 | 5 nM | 51.8 nM |  |
| Cc1nc2ncc(Oc3ccc4ncsc4c3)nc2c(=O)n1C[C@H]1CCCN(C(C)C)C1 | 0.26 nM | 5.7 nM |  |
| Cc1nc2ncc(Oc3ccc(Br)cc3F)nc2c(=O)n1C[C@H]1CCCN(C(C)C)C1 | 0.05 nM | 1.17 nM |  |
| Cc1nc2cnc(Oc3ccc(F)c4cccnc34)cc2c(=O)n1C[C@H]1CCCN(C(C)C)C1 | 6.6 nM | 1440 nM | IC50 [3]: 9400 nM |
| Cc1nc2ccc(Oc3ccc(F)cc3)nc2c(=O)n1C[C@H]1CCCN(C(C)C)C1 | 2 nM | 185 nM | Vd [4]: 11.9 L/kg; clearance [5]: 1.92 L/h/kg; AUC [6]: 0.941 µg·h/mL; AUC [7]: 0.523 µg·h/mL; bioavailability [8]: 60%; half-life [9]: 7.16 h |
| Cc1nc2ncc(Oc3ccc(Br)cc3F)cc2c(=O)n1C[C@H]1CCCN(C(C)C)C1 | 0.16 nM | 26 nM | IC50 [3]: 1300 nM |
| Cc1nc2ccc(Oc3ccc(F)cc3)cc2c(=O)n1C[C@H]1CCCN(C(C)C)C1 | 1 nM | 141 nM | inhibition [10]: > 50%; inhibition [11]: > 50%; inhibition [12]: > 50% |
| Cc1nc2ccc(Oc3ccc(F)c4cccnc34)nc2c(=O)n1C[C@H]1CCCN(C(C)C)C1 | 2.6 nM | 131 nM | IC50 [3]: 130 nM |
| Cc1nc2cnc(Oc3ccc4ncsc4c3)cc2c(=O)n1C[C@H]1CCCN(C(C)C)C1 | 0.1 nM | 29.2 nM | IC50 [3]: 2400 nM; pIC50 [3]: 5.62 |
| Cc1nc2ncc(Oc3ccc(F)cc3)nc2c(=O)n1C[C@H]1CCCN(C(C)C)C1 | 3.1 nM | 587 nM | Vd [4]: 2.87 L/kg; clearance [5]: 0.78 L/h/kg; AUC [6]: 1.17 µg·h/mL; AUC [7]: 1.17 µg·h/mL; bioavailability [8]: 33%; half-life [9]: 3.01 h |
| Cc1nc2ccc(Oc3ccc(-c4ccccc4)cc3)nc2c(=O)n1C[C@H]1CCCN(C(C)C)C1 | 0.4 nM | 37.7 nM |  |
| Cc1nc2ccc(Oc3ccc(Cl)cc3F)nc2c(=O)n1C[C@H]1CCCN(C(C)C)C1 | 0.2 nM | 2 nM | Vd [4]: 6.64 L/kg; clearance [5]: 1.44 L/h/kg; AUC [6]: 0.736 µg·h/mL; AUC [7]: 0.695 µg·h/mL; bioavailability [8]: 35%; half-life [9]: 4.71 h |
| COc1ccc2cccc(Oc3ccc4nc(C)n(C[C@H]5CCCN(C(C)C)C5)c(=O)c4n3)c2n1 | 3.1 nM | 118 nM |  |
| Cc1nc2cnc(Oc3ccc4c(c3)ncn4C)cc2c(=O)n1C[C@H]1CCCN(C(C)C)C1 | 0.5 nM | 137 nM |  |
| Cc1nc2ccc(Oc3ccc(Br)cc3F)nc2c(=O)n1C[C@H]1CCCN(C(C)C)C1 | 0.01 nM | 2.3 nM |  |
| Cc1nc2cnc(Oc3ccc(Cl)cc3F)cc2c(=O)n1C[C@H]1CCCN(C(C)C)C1 | 0.2 nM | 146 nM | IC50 [3]: 130 nM; pIC50 [3]: 6.89; selectivity ratio [13]: 10 |
| Cc1nc2cnc(Oc3cccc4cccnc34)cc2c(=O)n1C[C@H]1CCCN(C(C)C)C1 |  |  | IC50 [3]: 25100 nM; pIC50 [3]: 4.6 |
| Cc1nc2cnc(Oc3ccc4c(c3)OCO4)cc2c(=O)n1C[C@H]1CCCN(C(C)C)C1 | 0.3 nM | 86.5 nM |  |
| Cc1nc2ncc(Oc3ccc(Cl)cc3F)nc2c(=O)n1C[C@H]1CCCN(C(C)C)C1 | 0.6 nM | 102 nM |  |
| Nc1nc(N)c(-c2ccc(NC(=O)C3CC3)cc2)c(COCc2ccccc2)n1 |  | 188 nM |  |
| Cc1nc2ncc(Oc3ccc(F)cc3)cc2c(=O)n1C[C@H]1CCCN(C(C)C)C1 | 6.7 nM | 357 nM |  |
| Cc1nc2ncc(Oc3ccc(-c4ccccc4)cc3)cc2c(=O)n1C[C@H]1CCCN(C(C)C)C1 | 1.7 nM | 131 nM |  |
| Cc1nc2ncc(Oc3ccc(-c4ccccc4)cc3)nc2c(=O)n1C[C@H]1CCCN(C(C)C)C1 | 0.27 nM | 80 nM |  |

Reference: ChEMBL document CHEMBL1955830, “Substituted azaquinazolinones as modulators of GHSr-1a for the treatment of type II diabetes and obesity” (Bioorg Med Chem Lett, 2012)
